Reference: ChEMBL document CHEMBL3872218, “Synthesis and T-type calcium channel-blocking effects of aryl(1,5-disubstituted-pyrazol-3-yl)methyl sulfonamides for neuropathic pain treatment” (Eur J Med Chem, 2016)

Legend:
[1] = target: T1, Voltage-dependent T-type calcium channel subunit alpha-1H (Homo sapiens, UniProt O95180); test: Inhibition of Cav3.2 alpha1H (unknown origin) expressed in HEK293 cells assessed as decrease in KCl-induced depolarization mediated intracellular Ca2+ level at 10 uM by fluo3/AM based high throughput screening assay relative to control; format: cell-based
T1 sequence (O95180 whole entry): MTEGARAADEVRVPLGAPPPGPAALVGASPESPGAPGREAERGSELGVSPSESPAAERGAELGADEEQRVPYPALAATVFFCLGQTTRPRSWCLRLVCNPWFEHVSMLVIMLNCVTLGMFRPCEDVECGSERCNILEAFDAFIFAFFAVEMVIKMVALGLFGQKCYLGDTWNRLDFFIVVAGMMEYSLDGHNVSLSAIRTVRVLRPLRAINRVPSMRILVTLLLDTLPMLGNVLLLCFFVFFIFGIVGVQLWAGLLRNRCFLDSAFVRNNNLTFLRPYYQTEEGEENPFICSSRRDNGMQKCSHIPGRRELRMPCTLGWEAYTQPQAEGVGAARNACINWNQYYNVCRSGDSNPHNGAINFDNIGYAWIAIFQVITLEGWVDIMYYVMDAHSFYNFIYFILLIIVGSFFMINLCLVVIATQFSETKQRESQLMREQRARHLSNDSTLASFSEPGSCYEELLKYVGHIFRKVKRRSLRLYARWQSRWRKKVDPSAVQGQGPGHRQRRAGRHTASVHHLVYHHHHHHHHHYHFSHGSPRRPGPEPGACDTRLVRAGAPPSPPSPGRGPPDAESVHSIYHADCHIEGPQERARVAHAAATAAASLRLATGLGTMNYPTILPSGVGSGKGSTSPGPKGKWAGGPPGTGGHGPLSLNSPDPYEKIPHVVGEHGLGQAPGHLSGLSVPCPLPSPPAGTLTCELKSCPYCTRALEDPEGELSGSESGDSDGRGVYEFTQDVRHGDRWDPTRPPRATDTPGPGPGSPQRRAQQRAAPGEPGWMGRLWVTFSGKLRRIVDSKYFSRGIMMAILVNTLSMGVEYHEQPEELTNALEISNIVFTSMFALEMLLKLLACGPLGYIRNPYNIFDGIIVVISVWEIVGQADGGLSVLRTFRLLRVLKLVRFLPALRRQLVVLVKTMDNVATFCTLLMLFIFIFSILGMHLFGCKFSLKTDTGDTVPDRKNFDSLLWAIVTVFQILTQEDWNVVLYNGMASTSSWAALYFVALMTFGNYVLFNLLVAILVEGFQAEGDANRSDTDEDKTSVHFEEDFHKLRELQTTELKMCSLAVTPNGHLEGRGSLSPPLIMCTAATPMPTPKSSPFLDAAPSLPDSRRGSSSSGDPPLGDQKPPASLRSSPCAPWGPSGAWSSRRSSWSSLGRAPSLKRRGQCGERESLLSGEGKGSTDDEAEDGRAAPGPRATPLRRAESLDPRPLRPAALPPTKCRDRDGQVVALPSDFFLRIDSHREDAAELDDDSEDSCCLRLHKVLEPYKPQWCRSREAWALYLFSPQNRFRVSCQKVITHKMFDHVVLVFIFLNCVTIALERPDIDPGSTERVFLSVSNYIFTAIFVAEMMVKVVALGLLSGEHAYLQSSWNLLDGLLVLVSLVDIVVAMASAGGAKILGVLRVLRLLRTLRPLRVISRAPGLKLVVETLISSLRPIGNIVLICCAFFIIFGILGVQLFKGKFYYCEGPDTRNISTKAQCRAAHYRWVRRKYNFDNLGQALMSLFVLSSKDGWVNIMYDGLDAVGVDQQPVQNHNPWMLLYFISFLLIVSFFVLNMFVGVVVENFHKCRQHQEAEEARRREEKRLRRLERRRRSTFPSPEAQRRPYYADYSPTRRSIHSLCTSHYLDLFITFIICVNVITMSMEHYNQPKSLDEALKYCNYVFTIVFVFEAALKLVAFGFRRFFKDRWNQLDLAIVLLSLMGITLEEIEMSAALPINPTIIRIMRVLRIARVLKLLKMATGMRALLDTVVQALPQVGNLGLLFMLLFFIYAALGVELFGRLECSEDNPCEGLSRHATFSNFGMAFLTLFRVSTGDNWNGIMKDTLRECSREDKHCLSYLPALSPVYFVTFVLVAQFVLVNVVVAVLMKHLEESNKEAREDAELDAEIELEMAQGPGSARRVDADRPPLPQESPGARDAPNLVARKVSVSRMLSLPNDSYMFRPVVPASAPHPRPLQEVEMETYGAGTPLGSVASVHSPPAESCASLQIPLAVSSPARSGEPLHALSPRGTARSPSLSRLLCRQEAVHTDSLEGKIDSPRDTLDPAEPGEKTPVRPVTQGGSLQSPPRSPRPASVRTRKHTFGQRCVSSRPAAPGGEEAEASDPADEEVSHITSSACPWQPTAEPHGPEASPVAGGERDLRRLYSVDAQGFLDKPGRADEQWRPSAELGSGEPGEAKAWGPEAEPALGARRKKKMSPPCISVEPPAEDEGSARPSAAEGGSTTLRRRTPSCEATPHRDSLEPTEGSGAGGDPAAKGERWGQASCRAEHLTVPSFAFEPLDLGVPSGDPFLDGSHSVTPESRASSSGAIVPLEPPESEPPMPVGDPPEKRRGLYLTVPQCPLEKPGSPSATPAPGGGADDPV
Procedure, shortened: (§1)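 HEK293 cells stably expressing Cav3.1 or Cav3.2 plated at 4 × 10⁴ cells/well and used the next day. Loaded 60 min at room temperature with […] fluo3/AM plus 0.001% Pluronic F-127 in HEPES-buffered saline (1.8 mM CaCl₂, pH 7.4). Ca²⁺ fluorescence read on FDSS6000 as % inhibition, compound at […].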

[2] = target: T2, Voltage-dependent T-type calcium channel subunit alpha-1G (Homo sapiens, UniProt O43497); test: Inhibition of Cav3.1 alpha1G (unknown origin) expressed in HEK293 cells assessed as decrease in KCl-induced depolarization mediated intracellular Ca2+ level at 10 uM by fluo3/AM based high throughput screening assay relative to control; format: cell-based; procedure, shortened: as §1
T2 sequence (O43497 whole entry): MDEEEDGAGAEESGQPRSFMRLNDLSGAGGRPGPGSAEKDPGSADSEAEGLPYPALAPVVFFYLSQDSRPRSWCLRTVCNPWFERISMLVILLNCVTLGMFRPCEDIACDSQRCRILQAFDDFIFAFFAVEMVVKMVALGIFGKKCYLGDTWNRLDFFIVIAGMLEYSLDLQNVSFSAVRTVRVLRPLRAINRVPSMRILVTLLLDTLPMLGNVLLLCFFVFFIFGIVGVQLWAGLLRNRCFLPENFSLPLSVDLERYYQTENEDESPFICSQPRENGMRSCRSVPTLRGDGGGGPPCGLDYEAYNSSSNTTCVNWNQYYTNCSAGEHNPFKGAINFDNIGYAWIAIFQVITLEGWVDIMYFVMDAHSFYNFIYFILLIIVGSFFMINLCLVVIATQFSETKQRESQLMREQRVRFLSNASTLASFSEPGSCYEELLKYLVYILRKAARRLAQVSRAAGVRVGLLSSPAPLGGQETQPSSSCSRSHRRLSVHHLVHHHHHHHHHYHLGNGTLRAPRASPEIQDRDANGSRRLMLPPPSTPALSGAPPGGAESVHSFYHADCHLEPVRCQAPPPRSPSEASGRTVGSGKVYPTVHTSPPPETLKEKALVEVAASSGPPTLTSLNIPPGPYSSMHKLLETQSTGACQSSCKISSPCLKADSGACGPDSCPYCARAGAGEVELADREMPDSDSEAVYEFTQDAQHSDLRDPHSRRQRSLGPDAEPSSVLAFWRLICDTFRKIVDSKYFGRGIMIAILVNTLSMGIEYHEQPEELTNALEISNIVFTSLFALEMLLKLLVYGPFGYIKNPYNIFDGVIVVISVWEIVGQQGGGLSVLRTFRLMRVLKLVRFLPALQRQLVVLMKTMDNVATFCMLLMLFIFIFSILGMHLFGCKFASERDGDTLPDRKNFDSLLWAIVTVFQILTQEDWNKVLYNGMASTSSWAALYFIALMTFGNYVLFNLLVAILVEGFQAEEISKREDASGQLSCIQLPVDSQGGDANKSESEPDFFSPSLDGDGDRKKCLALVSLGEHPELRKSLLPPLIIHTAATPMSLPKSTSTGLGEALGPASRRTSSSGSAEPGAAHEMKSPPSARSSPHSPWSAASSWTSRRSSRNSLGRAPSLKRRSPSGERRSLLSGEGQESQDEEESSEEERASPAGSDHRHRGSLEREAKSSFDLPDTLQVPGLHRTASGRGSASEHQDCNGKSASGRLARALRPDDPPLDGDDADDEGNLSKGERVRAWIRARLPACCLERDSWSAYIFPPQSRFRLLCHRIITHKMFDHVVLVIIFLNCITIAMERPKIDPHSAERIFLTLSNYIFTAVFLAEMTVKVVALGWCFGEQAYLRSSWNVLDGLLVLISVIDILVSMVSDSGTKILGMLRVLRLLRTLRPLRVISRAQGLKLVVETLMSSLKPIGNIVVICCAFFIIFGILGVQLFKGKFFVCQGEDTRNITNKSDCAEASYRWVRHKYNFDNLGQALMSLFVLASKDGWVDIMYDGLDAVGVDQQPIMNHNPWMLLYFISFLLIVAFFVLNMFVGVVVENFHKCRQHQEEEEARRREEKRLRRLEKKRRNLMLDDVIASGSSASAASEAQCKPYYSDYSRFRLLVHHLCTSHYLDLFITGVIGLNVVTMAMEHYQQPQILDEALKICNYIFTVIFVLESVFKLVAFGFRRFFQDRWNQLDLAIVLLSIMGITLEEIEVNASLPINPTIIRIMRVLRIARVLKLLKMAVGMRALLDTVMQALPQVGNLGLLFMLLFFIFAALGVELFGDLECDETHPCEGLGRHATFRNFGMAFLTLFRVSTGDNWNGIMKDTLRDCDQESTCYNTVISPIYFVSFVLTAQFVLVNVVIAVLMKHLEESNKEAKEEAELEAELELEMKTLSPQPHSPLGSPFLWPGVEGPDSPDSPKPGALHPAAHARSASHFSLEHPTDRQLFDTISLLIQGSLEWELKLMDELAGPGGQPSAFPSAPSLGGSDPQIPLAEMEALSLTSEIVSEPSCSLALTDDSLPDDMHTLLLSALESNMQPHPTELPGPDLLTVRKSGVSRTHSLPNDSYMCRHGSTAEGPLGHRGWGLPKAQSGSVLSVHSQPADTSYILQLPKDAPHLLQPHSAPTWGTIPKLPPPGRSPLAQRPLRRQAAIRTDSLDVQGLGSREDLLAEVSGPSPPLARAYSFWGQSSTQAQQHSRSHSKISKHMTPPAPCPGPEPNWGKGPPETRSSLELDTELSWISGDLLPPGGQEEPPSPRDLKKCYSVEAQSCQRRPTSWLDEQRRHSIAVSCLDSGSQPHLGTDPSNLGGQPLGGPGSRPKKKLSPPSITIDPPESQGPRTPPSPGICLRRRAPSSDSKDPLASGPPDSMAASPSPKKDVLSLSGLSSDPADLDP

Rattus norvegicus [3] = test: Antineuropathic pain activity in rat spinal nerve ligation model assessed as effect on mechanical allodynia by measuring frequency of paw withdrawal at 100 mg/kg, po measured at 1 hr relative to control; format: functional
Procedure, shortened: (§2)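 Spinal nerve ligation rats tested 2 weeks after nerve surgery, 100 mg/kg oral, n = 4 per group. Behaviour re-tested at 1, 3 and 5 h after dosing. Mechanical allodynia: von Frey filament applied five times, every 3–4 s, to the hind paw on a wire mesh floor. Cold allodynia: acetone applied to the plantar hind paw on a metal mesh floor.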

Rattus norvegicus [4] = test: Antineuropathic pain activity in rat spinal nerve ligation model assessed as effect on mechanical allodynia by measuring frequency of paw withdrawal at 100 mg/kg, po measured at 3 hrs relative to control; format: functional; procedure, shortened: as §2
Rattus norvegicus [5] = test: Antineuropathic pain activity in rat spinal nerve ligation model assessed as effect on cold allodynia by measuring frequency of paw withdrawal at 100 mg/kg, po measured at 3 hrs relative to control; format: functional; procedure, shortened: as §2
Rattus norvegicus [6] = test: Antineuropathic pain activity in rat spinal nerve ligation model assessed as effect on cold allodynia by measuring frequency of paw withdrawal at 100 mg/kg, po measured at 5 hrs relative to control; format: functional; procedure, shortened: as §2
Rattus norvegicus [7] = test: Antineuropathic pain activity in rat spinal nerve ligation model assessed as effect on cold allodynia by measuring frequency of paw withdrawal at 100 mg/kg, po measured at 1 hr relative to control; format: functional; procedure, shortened: as §2
Rattus norvegicus [8] = test: Antineuropathic pain activity in rat spinal nerve ligation model assessed as effect on mechanical allodynia by measuring frequency of paw withdrawal at 100 mg/kg, po measured at 5 hrs relative to control; format: functional; procedure, shortened: as §2
Rattus norvegicus [9] = test: Antineuropathic pain activity in rat spinal nerve ligation model assessed as effect on cold allodynia by measuring frequency of paw withdrawal at 100 mg/kg, po measured at 5 hrs relative to gabapentin; format: functional; procedure, shortened: as §2
CYP3A4 = CYP3A4 (Homo sapiens, UniProt P08684); test: Inhibition of human CYP3A4 assessed as remaining activity at 10 uM using vivid CYP450 substrate measured after 15 mins by fluorescence assay relative to ketoconazole; format: ADME; details: probe vivid CYP450 substrate, read-out: Activity
Procedure, shortened: (§3)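 Vivid fluorescence CYP assay: test compound at […] in water, mixed with BACULOSOMES master pre-mix and regeneration system, preincubated 15 min at 37 °C. Reaction started with Vivid substrate and NADPH. Remaining activity read by fluorescence as % of control, triplicate, mean ± SD. Isoform-specific reference inhibitors: α-naphthoflavone (1A2), sulfaphenazole (2C9), quinidine (2D6), ketoconazole (3A4).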

[10] = target: Voltage-gated inwardly rectifying potassium channel KCNH2 (Homo sapiens, UniProt Q12809); test: Inhibition of human ERG expressed in CHOK1 cells by whole-cell patch clamp method; format: cell-based, CHO-K1
[11] = target: T2, Voltage-dependent T-type calcium channel subunit alpha-1G; test: Inhibition of Cav3.1 alpha1G (unknown origin) expressed in HEK293 cells by whole-cell patch clamp method; format: cell-based
Procedure, shortened: (§4)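 Whole-cell patch clamp on HEK293 cells expressing Cav3.1 or Cav3.2. T-type currents evoked every 15 s by a 50-ms step from −100 mV to −30 mV. External solution (mM): 140 NaCl, 2 CaCl₂, 10 HEPES, 10 glucose, pH 7.4.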

[12] = target: T1, Voltage-dependent T-type calcium channel subunit alpha-1H; test: Inhibition of Cav3.2 alpha1H (unknown origin) expressed in HEK293 cells by whole-cell patch clamp method; format: cell-based; procedure, shortened: as §4
Rattus norvegicus [13] = test: Antineuropathic pain activity in rat spinal nerve ligation model assessed as effect on cold allodynia by measuring frequency of paw withdrawal at 100 mg/kg, po measured at 3 hrs relative to gabapentin; format: functional; procedure, shortened: as §2
Rattus norvegicus [14] = test: Antineuropathic pain activity in rat spinal nerve ligation model assessed as effect on mechanical allodynia by measuring frequency of paw withdrawal at 100 mg/kg, po measured at 5 hrs relative to gabapentin; format: functional; procedure, shortened: as §2
Rattus norvegicus [15] = test: Antineuropathic pain activity in rat spinal nerve ligation model assessed as effect on mechanical allodynia by measuring frequency of paw withdrawal at 100 mg/kg, po measured at 1 hr relative to gabapentin; format: functional; procedure, shortened: as §2
[16] = Metabolic stability in human liver microsomes assessed as compound remaining at 1 uM in presence of NADPH as cofactor by LC-MS/MS method; format: ADME; details: read-out: Stability
Procedure, shortened: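 Pooled mixed-gender human liver microsomes incubated with compound at 37 °C with NADPH as cofactor. Result given as % parent compound remaining.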

Rattus norvegicus [17] = test: Antineuropathic pain activity in rat spinal nerve ligation model assessed as effect on cold allodynia by measuring frequency of paw withdrawal at 100 mg/kg, po measured at 1 hr relative to gabapentin; format: functional; procedure, shortened: as §2
CYP1A2 = target: T3, CYP1A2 (Homo sapiens, UniProt P05177); test: Inhibition of human CYP1A2 assessed as remaining activity at 10 uM using vivid CYP450 substrate measured after 15 mins by fluorescence assay relative to alpha-naphthoflavon; format: ADME; details: probe vivid CYP450 substrate, read-out: Activity; procedure, shortened: as §3
T3 sequence (P05177 whole entry): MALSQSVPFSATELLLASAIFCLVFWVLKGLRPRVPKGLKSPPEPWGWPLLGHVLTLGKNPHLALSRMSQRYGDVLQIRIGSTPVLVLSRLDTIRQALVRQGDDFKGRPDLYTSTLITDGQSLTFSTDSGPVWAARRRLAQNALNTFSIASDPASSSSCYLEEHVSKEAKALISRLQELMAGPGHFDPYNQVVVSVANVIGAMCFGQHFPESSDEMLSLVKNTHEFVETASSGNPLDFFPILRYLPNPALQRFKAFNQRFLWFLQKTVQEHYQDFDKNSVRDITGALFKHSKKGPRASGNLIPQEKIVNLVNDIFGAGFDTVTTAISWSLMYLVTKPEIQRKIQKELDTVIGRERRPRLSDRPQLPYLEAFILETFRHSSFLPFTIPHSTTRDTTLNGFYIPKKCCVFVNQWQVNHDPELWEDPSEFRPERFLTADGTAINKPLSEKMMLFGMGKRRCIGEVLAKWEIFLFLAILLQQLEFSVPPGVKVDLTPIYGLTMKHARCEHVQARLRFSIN

CYP2D6 = CYP2D6 (Homo sapiens, UniProt P10635); test: Inhibition of human CYP2D6 assessed as remaining activity at 10 uM using vivid CYP450 substrate measured after 15 mins by fluorescence assay relative to quinidine; format: ADME; details: probe vivid CYP450 substrate, read-out: Activity; procedure, shortened: as §3
Rattus norvegicus [18] = test: Poteny index, ratio of test compound to mibefradil antineuropathic pain activity in rat spinal nerve ligation model assessed as effect on mechanical allodynia by measuring frequency of paw withdrawal at 100 mg, po measured after 1 hr; format: functional
CYP2C9 = CYP2C9 (Homo sapiens, UniProt P11712); test: Inhibition of human CYP2C9 assessed as remaining activity at 10 uM using vivid CYP450 substrate measured after 15 mins by fluorescence assay relative to sulfaphenazol; format: ADME; details: probe vivid CYP450 substrate, read-out: Activity; procedure, shortened: as §3
Homo sapiens = species on record: Homo sapiens; test: Inhibition of N-type Ca2+ channel (unknown origin) at 10 uM by whole-cell patch clamp method relative to control
Rattus norvegicus [19] = test: Poteny index, ratio of test compound to gabapentin antineuropathic pain activity in rat spinal nerve ligation model assessed as effect on mechanical allodynia by measuring frequency of paw withdrawal at 100 mg, po measured after 1 hr; format: functional
Rattus norvegicus [20] = test: Antineuropathic pain activity in rat spinal nerve ligation model assessed as effect on mechanical allodynia by measuring frequency of paw withdrawal at 100 mg/kg, po measured at 3 hrs relative to gabapentin; format: functional; procedure, shortened: as §2
N1E-115 = test: Inhibition of voltage dependent T-type Ca2+ channel in mouse N1E-115 cells assessed as reduction in transient inward Ca2+ current at 50 uM by whole-cell patch clamp method relative to control; format: cell-based
Rattus norvegicus [21] = species on record: Rattus norvegicus; test: Inhibition of voltage dependent T-type Ca2+ channel in Wistar rat cerebral cortex assessed as reduction in transient inward Ca2+ current at -60 mV holding potential at 500 uM by whole-cell patch clamp method relative to control

## CC(C)Cc1cc(CNS(=O)(=O)c2ccc(C(C)(C)C)cc2)nn1-c1ccccc1
[1]
  inhibition: 33.4%
[2]
  inhibition: 46.9%

## Cc1ccc(S(=O)(=O)NCc2cc(CC(C)C)n(-c3ccccc3)n2)cc1
[1]
  inhibition: 62.2%
[2]
  inhibition: 57.3%

## Cc1cc(I)ccc1S(=O)(=O)NCc1cc(CC(C)C)n(-c2ccccc2)n1
[1]
  inhibition: 26.6%
[2]
  inhibition: 22.6%

## Cc1ccc(F)c(S(=O)(=O)NCc2cc(CC(C)C)n(-c3ccccc3)n2)c1
[1]
  inhibition: 70%
[2]
  inhibition: 54.9%

## NCC1(CC(=O)O)CCCCC1 [GABAPENTIN]
Rattus norvegicus [3]
  MPE: 11.03%
Rattus norvegicus [4]
  MPE: 56.94%
Rattus norvegicus [5]
  MPE: 80.51%
Rattus norvegicus [6]
  MPE: 43.66%
Rattus norvegicus [7]
  MPE: 44.01%
Rattus norvegicus [8]
  MPE: 45.28%

## CC(C)Cc1cc(CNS(=O)(=O)c2cccc3ccccc23)nn1-c1ccccc1
[1]
  inhibition: 25.2%
[2]
  inhibition: 24.3%

## CC(C)Cc1cc(CNS(=O)(=O)c2ccccc2)nn1-c1ccccc1
Rattus norvegicus [3]
  MPE: 45.95%
Rattus norvegicus [9]
  MPE: 169.88%
Rattus norvegicus [4]
  MPE: 36.45%
CYP3A4
  activity at 0.25 h, 10 µM: 69.6%
[10]
  IC50: 21 µM
Rattus norvegicus [5]
  MPE: 81.73%
Rattus norvegicus [6]
  MPE: 74.17%
[11]
  IC50: 5.65 µM
[12]
  IC50: 5.8 µM
Rattus norvegicus [13]
  MPE: 101.52%
Rattus norvegicus [14]
  MPE: 68.26%
[1]
  inhibition: 63.9%
Rattus norvegicus [15]
  MPE: 416.59%
[16]
  remaining at 1 µM: 13.9%
Rattus norvegicus [17]
  MPE: 236.08%
CYP1A2
  activity at 0.25 h, 10 µM: 36.6%
CYP2D6
  activity at 0.25 h, 10 µM: 208%
Rattus norvegicus [18]
  Ratio: 3
CYP2C9
  activity at 0.25 h, 10 µM: 38.4%
Homo sapiens
  inhibition: 38.2%
Rattus norvegicus [7]
  MPE: 103.9%
Rattus norvegicus [8]
  MPE: 30.91%
Rattus norvegicus [19]
  Ratio: 3
Rattus norvegicus [20]
  MPE: 64.01%
[2]
  inhibition: 61.4%

## NS(=O)(=O)Cc1noc2ccccc12
N1E-115
  inhibition: 40%
Rattus norvegicus [21]
  inhibition: 60%

## CC(C)Cc1cc(CNS(=O)(=O)c2c(F)cccc2F)nn1-c1ccccc1
[1]
  inhibition: 69.3%
[2]
  inhibition: 45.1%
